Data published in paper PMC10694828 (RSC Advances, 2023).

What was measured:
[1] = target: T1, MAO-B (Homo sapiens, UniProt P27338); experiment: Reversibility of MAO-B inhibition by dialysis; type: biochemical; settings: for Reversibility of MAO-B inhibition: dialysis; for Relative MAO-B activity, undialyzed (AU) / Relative MAO-B activity, dialyzed (AD): ~2.0 times IC50, 30 min preincubation; for Relative MAO-B activity, dialyzed (AD): dialyzed 6 h with two buffer changes
T1 sequence (P27338 1-520): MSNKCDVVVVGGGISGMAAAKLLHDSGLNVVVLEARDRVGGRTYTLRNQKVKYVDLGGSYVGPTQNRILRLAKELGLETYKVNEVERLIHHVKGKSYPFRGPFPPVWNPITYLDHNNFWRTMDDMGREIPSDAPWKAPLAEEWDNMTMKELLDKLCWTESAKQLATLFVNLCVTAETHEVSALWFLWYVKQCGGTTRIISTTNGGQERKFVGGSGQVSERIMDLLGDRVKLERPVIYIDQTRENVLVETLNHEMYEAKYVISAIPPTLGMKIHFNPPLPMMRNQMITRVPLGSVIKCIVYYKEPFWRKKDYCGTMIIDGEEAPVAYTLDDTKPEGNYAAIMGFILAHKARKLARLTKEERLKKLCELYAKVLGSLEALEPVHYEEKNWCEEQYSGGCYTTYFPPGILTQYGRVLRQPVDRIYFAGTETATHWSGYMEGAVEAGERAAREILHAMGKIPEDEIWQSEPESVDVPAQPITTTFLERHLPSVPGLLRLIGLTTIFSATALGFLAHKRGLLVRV

[2] = target: T2, recombinant human MAO-A (Homo sapiens, UniProt P21397); experiment: MAO-A inhibition, continuous assay with kynuramine; type: biochemical; settings: for remaining activity at 10 µM: read-out: Residual activity at 10 μM (%) MAO-A
T2 sequence (P21397 1-527): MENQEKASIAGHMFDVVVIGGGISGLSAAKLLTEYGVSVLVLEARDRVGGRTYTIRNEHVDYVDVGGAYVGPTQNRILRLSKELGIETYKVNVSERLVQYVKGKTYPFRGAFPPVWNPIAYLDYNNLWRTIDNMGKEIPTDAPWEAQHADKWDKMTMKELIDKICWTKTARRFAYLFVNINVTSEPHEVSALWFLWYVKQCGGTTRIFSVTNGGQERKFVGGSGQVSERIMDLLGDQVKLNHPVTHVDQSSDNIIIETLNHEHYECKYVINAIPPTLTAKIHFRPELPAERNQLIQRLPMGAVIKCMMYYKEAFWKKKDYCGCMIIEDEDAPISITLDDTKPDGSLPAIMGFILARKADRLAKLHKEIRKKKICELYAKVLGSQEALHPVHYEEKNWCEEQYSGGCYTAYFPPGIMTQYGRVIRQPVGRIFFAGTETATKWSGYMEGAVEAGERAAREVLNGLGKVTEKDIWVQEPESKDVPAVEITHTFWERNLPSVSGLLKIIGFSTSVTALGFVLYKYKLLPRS

[3] = target: T1, MAO-B; experiment: MAO-B inhibition, continuous assay with benzylamine; type: biochemical; settings: for SI (selectivity index for MAO-B compared to MAO-A): (IC50 of MAO-A)/(IC50 of MAO-B); for remaining activity at 10 µM: read-out: Residual activity at 10 μM (%) MAO-B
[4] = PAMPA for BBB permeation; type: in vitro ADME; settings: for Papp: PAMPA; for Experimental Pe / Prediction (CNS permeation): PAMPA-BBB
Method in brief: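 Passive BBB permeation by PAMPA on a filter membrane with 0.45 micron pores, 125 microns thick. Drug concentrations in donor, receiver and reference wells were measured by UV spectroscopy. Pe (10−6 cm s−1) was calculated as […]. Pe > 4.00 was classed CNS+ (high permeation).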

[5] = target: T1, MAO-B; experiment: Enzyme kinetics of MAO-B inhibition; type: biochemical; settings: for Inhibition type for MAO-B: Lineweaver–Burk plots
Method in brief: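 Recombinant human MAO-B. Activity was followed continuously by absorbance at 250 nm with benzylamine as substrate at five concentrations (0.0375–0.60 […]). Three inhibitor concentrations were tested against each substrate level. The inhibition pattern and Ki came from Lineweaver–Burk plots and from secondary plots of slope versus inhibitor concentration.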

O=C1Nc2ccccc2/C1=N/N=Cc1ccc(OCc2ccccc2)cc1 [ISB1, (3Z)-3-((4-(benzyloxy)benzylidene)hydrazineylidene)indolin-2-one]
Reversibility of MAO-B inhibition [1]: reversible | Relative MAO-B activity, undialyzed (AU) [1]: 31.61% | Relative MAO-B activity, dialyzed (AD) [1]: 83.77% | IC50 [2]: 6824 ± 49 nM | remaining activity at 10 µM [2]: 38.78 ± 0.25% | IC50 [3]: 124 ± 7 nM | SI (selectivity index for MAO-B compared to MAO-A) [3]: 55.03 | remaining activity at 10 µM [3]: -8.77 ± 0.14% | Papp [4]: 4.93 ± 0.13 ×10⁻⁶ cm/s | Experimental Pe [4]: higher than 4.0 ×10^−6 cm s^−1 | Prediction (CNS permeation) [4]: CNS+ (Pe (10^−6 cm s^−1) > 4.00: CNS+ (high permeation)) | Ki [5]: 55 ± 10 nM | Inhibition type for MAO-B [5]: competitive

O=C1Nc2ccc(F)cc2C1=NN=Cc1ccc(OCc2ccccc2)cc1 [ISB3]
IC50 [2]: > 40000 nM | remaining activity at 10 µM [2]: 74.5 ± 0.95% | IC50 [3]: 13900 ± 204 nM | SI (selectivity index for MAO-B compared to MAO-A) [3]: >2.87 | remaining activity at 10 µM [3]: 59.6 ± 1.11%

O=C1Nc2ccccc2C1=NN=Cc1cccc(OCc2ccccc2)c1 [ISBB1]
IC50 [2]: 1570 ± 48 nM | remaining activity at 10 µM [2]: 4.84 ± 1.61% | IC50 [3]: 540 ± 29 nM | SI (selectivity index for MAO-B compared to MAO-A) [3]: 2.91 | remaining activity at 10 µM [3]: 1.99 ± 0.86%

O=C1Nc2ccccc2/C1=N/N=Cc1ccc(OCc2cccc(F)c2)cc1 [ISFB1, (3Z)-3-((4-((3-fluorobenzyl)oxy)benzylidene)hydrazineylidene)indolin-2-one]
Reversibility of MAO-B inhibition [1]: reversible | Relative MAO-B activity, undialyzed (AU) [1]: 31.42% | Relative MAO-B activity, dialyzed (AD) [1]: 79.32% | IC50 [2]: 678 ± 6 nM | remaining activity at 10 µM [2]: 4.17 ± 0.32% | IC50 [3]: 135 ± 2 nM | remaining activity at 10 µM [3]: -3.03 ± 0.24% | Papp [4]: 4.09 ± 0.24 ×10⁻⁶ cm/s | Experimental Pe [4]: higher than 4.0 ×10^−6 cm s^−1 | Prediction (CNS permeation) [4]: CNS+ (Pe (10^−6 cm s^−1) > 4.00: CNS+ (high permeation)) | Ki [5]: 69 ± 25 nM | Inhibition type for MAO-B [5]: competitive

O=C1Nc2ccc(Br)cc2C1=NN=Cc1ccc(OCc2cccc(F)c2)cc1 [ISFB2]
IC50 [2]: > 40000 nM | remaining activity at 10 µM [2]: 88.5 ± 1.38% | IC50 [3]: 16000 ± 308 nM | SI (selectivity index for MAO-B compared to MAO-A) [3]: >2.49 | remaining activity at 10 µM [3]: 57.6 ± 1.1%
